Bioassay records from PubChem.
rCAG binder: molecules binding r(CAG) RNA repeats; r(CAG) RNA repeat, TO-PRO-1 dye displacement fluorescence; actives 1.3% (n = 370,000); inhibition, % at 3 µM;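 active = inhibition above the plate cutoff, the mean of all test compounds on that plate plus 3 SD, cut at about 35% in these data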;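 also: 0% = DMSO alone and 100% = 100 µM mitoxantrone as full dye displacement; higher means more dye released from RNA so lower well fluorescence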
PRMT1 inh: PRMT1 (human) inhibition, primary screen; Q99873; recombinant PRMT1, activity-based probe fluorescence polarization; inhibition, % at 2.79 µM; actives 1.3% (n = 370,000); AID 652257;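 active = inhibition above about 21% made by adding two undisclosed values, limit read from the data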
LEDGF integ inh: blocks HIV-1 LEDGF/p75-dependent DNA integration; TR-FRET IN-LEDGF/p75 DNA integration, Eu/Cy5; inhibition, % at 3.7 µM; actives 0.64% (n = 370,000); AID 743269;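 active = inhibition above the screen-wide mean plus 3 SD, cut at about 13% in these data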;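 also: signal is the Cy5 over europium emission ratio at 671 and 618 nm; 0% = plate median of compound wells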
ABHD4 inh: inhibitors of mouse ABHD4. Q8VD66. purified mABHD4, FP-Rh probe fluorescence polarization. inhibition, % at 8.92 µM. actives 0.54% (n = 370,000);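 active = inhibition exceeding the mean over every tested compound plus 3 SD, cut at about 30% in these data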;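 also: 0% = plate median of compound wells and 100% = S159A mutant with DMSO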
Target sequence (Q8VD66 whole entry, looked up): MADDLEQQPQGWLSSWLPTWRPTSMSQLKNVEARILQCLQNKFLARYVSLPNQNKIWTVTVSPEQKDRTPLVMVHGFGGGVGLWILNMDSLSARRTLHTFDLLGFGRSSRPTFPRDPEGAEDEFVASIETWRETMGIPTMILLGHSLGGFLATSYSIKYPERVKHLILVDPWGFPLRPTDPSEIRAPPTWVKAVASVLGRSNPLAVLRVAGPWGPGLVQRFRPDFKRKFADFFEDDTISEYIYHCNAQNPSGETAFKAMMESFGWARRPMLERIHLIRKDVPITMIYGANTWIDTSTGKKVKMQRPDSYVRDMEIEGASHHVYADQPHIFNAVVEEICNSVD
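assay system = mABHD4 protein | compound dosing = single nominal dose of 8.92 µM, 0.89% DMSO final | read-out basis = percent inhibition of probe binding, normalized to plate controls | schedule = Enzyme–compound pre-incubation 45 min, then probe 60 min, both 25 °C | detection = fluorescence polarization, excitation 525 nm, emission 598 nm, BODIPY TMR filters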
DAGLB inh: diacylglycerol lipase beta (human) inhibition | Q8NCG7 | HEK293T DAGLB membrane lysate, EnzChek fluorogenic substrate | inhibition, % at 5.17 µM | actives 0.059% (n = 340,000); in the data active = inhibition above about 34%;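 also: 0% = enzyme with vehicle and 100% = wells lacking enzyme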
HTRA1 inhibitor: inhibitors of human serine peptidase HTRA1 | Q92743 | recombinant HTRA1, FP-rhodamine activity-based probe, fluorescence polarization | inhibition, % at 5.96 µM | actives 0.5% (n = 340,000) | AID 504803; in the data active = inhibition above about 36%;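 also: 0% = enzyme with DMSO and 100% = wells lacking enzyme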
Starred values were filed as active, the others as inactive; x = no result shown. Sampled rows, rich in hits. Any-hit rate of the full collection: about 3.2%.

SMILES	rCAG binder	PRMT1 inh	LEDGF integ inh	ABHD4 inh	DAGLB inh	HTRA1 inhibitor
O=C1c2ccccc2C(=O)N1/N=C/c1ccc(O)c(O)c1O	x	x	x	x	-2	44*
C=CCn1c(O)c(CN2CCCCC2)c(C)c(C#N)c1=O	8	22*	2	-7	2	5
Cc1cc(C)nc(/N=c2/ssnc2Cl)c1	0	7	-1	3	-3	9
CCN(C(=O)COC(=O)c1cc(-c2ccc(C)o2)nc2ccccc12)C1CCS(=O)(=O)C1 (stereo unspecified)	6	23*	-3	-1	2	-7
COC(=O)CCC(=O)Nc1sc(Cc2ccccc2)c(C)c1C(N)=O	7	24*	2	3	0	0
COc1ccc(N2C(=O)CC(Sc3nccc(C)n3)C2=O)cc1 (stereo unspecified)	0	2	0	2	1	0
O=C1NC(=O)N2CCSC2(Cc2ccccc2)N1 (stereo unspecified)	0	21*	0	3	2	2
CN1CCN(C(=S)SCC(=O)N2CCCc3ccccc32)CC1	-9	-1	-1	3	-2	1
CC1=CC(=O)N(c2cccc3c(N4C(=O)C=C(C)C4=O)cccc23)C1=O	36*	10	7	-11	3	-41
COc1ncnc2c1NC1=C(S2)C(=NCCC(=O)O)CC(C)(C)C1	-31	28*	1	12	-3	15
CC(C)c1ccc(C(CC(=O)c2ccc(Cl)cc2)C(=O)O)cc1 (stereo unspecified)	45*	-2	8	-9	7	-2
CN(C)CCCn1c(=S)[nH]c2ccccc2c1=O	1	12	-2	0	0	4
Cc1cccc(CS(=O)(=O)c2ncc(Cl)c(C(=O)NCc3ccc4c(c3)OCO4)n2)c1	1	22*	-2	-1	3	-1
CC(C)CC(C(=O)Nc1cccc(O)c1)N1C(=O)c2ccccc2C1=O (stereo unspecified)	4	-2	0	-3	-1	-6
COc1ccc(C(=O)N[C@H](C(=O)NCC2CCCCC2)C(C)C)cc1	-5	-2	-3	-4	-12	-4
CC(C)(C)N(NS(=O)(=O)c1ccc(F)cc1)c1ccccc1	-4	22*	-2	8	-2	6
CC(C)[C@H](NC(=O)N1CC(=O)Nc2ccccc21)C(=O)N1CCC(C(=O)O)CC1	1	0	0	2	-3	8
CCCc1ccc(OCC(=O)Nc2cc(S(=O)(=O)CC)ccc2O)cc1	35*	-3	4	-17	3	-3
CCN1CCC(O)(/C=C/c2ccc(C(C)C)cc2)C(C(=O)/C=C/c2ccc(C(C)C)cc2)C1 (stereo unspecified)	-1	24*	-3	34*	3	1
N#CC(C#SN)=C1CCCCC1	0	24*	-2	15	0	-1
CCCC(=O)C1=C(O)C(C(=O)OC)C(C)(C)CC1=Nc1ccc(N)cc1 (stereo unspecified)	4	2	0	-3	-1	-1
Cc1ccc(NC2=C([N+](=O)[O-])CS(=O)(=O)C2)cc1	13	3	1	7	3	2
Cc1ccc(C(=O)NCCc2sc(C)nc2C)cc1	-3	23*	-2	2	-2	-1
O=C(c1nc2ccc(Cl)cn2c1CN1CCCC1)N1CCc2ccccc2C1	5	24*	3	1	0	8
O=c1oc2c3c4c(cc2s1)CCCN4CCC3	2	75*	10	18	-6	15
O=C(O)C1CC(=O)N(Cc2ccc3c(c2)OCO3)C1 (stereo unspecified)	x	x	x	x	-3	6
O=C(COc1ccccc1)Nc1nc(-c2cccnc2)cs1	7	7	-1	-8	0	-5
COc1ccc2c(c1)-c1nc(N)sc1CC2	3	6	-4	10	3	7
CN(C)CCCn1c2c(c(SCC(=O)Nc3ccc4c(c3)OCO4)nc1=O)CCC2	-1	-2	-2	1	2	7
CC(CCc1ccccc1)NC(=O)CN1CCN(c2ccc(O)cc2)CC1 (stereo unspecified)	-2	23*	5	21	0	4
